Screens deposited in PubChem by several laboratories.
TAG inh – inhibitors of triacylglycerol accumulation, primary screen, cell-based, uHTS, fluorescence, H9c2 | hit rate 0.66% among 230,000 | inhibition, % at 12.5 µM | H9c2 cells, Nile Red lipid (TAG) fluorescence; cells loaded with 200 µM oleic acid;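 active = pattern-corrected inhibition of lipid staining of at least 50% with the nuclear-stain viability signal not falling by more than 50%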;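 note: 0% = DMSO wells and 100% = triacsin C control wells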
SR-BI uptake up – activators of SR-BI mediated DiI-HDL uptake, primary screen, ldlA[mSR-BI] CHO cells, DiI fluorescence; 3 h; 100 = double the neutral-control signal; AID 504775, 2011; hit rate 0.096% among 320,000; activation, % at 12.5 µM;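 active = mean replicate activation of at least 60% and every replicate at or above 60%; inconclusive = mean or all-replicate condition met, but not both; inactive = mean below 60% and not all replicates reaching 60%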;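 note: 0% = median plate neutral-control signal and 100% = twice that signal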
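System: LDL receptor-deficient CHO ldlA cells overexpressing murine SR-BI | Timing: 3 h uptake period with compound, 37 °C | Medium: HEPES-buffered (25 mM, pH 7.4) F12 plus 0.5% BSA | Dosing: Single-point compound dose | Signal: Bottom-read fluorescence, 550/595 nm | Read-out: Retained DiI signal reflecting DiI-HDL uptake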
SR-BI HDL uptake – inhibitors of SR-BI mediated HDL lipid uptake, primary screen, ldlA[mSR-BI] cells, fluorescence, single point | ldlA[mSR-BI] CHO cells, DiI-HDL uptake fluorescence, 3 h | inhibition, % at 12.5 µM | hit rate 0.96% among 320,000;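 active = mean replicate inhibition of at least 70% and a set share of replicates each scoring 70 or more; inconclusive = meets just one of the two criteria; inactive = fails both criteria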;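 note: 0% = median of neutral control wells and 100% = median of positive control wells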
Target sequence (Q61009 whole entry, looked up): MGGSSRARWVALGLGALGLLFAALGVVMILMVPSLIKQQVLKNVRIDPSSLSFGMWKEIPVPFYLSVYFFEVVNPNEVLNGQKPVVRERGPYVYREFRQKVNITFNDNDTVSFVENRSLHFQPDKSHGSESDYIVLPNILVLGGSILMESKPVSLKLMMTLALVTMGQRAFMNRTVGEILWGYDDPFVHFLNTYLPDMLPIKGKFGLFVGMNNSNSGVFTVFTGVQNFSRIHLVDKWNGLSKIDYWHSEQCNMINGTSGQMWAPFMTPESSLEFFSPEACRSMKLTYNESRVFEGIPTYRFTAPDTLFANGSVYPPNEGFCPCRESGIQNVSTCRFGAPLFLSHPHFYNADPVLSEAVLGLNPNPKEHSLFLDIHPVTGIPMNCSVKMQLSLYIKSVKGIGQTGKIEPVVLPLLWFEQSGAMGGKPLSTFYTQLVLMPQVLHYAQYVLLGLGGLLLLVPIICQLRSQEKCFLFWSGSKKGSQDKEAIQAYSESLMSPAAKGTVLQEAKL
Vif imaging – HIV Vif self-association inhibitors, primary screen, imaging, HEK293T, single point; HEK293T cells, Vif self-association by quenched fluorescence, 24 h; inhibition, % at 7.49 µM; hit rate 0.35% among 340,000; in the data active = inhibition above about 50%, passing the limit was not always enough; inconclusive = no clear call, values can overlap the other calls; inactive = below about 31%
Bfl-1 A1 inh – caspase 3/7 activation in MEF A1-2A-BIM cells, primary screen, A1 inhibitor project, cell-based, luminescence, HTS; caspase activation, % (concentration not given with the values); hit rate 0.066% among 330,000; Caspase-Glo 3/7 luminescence, 3 h; percent of clofoctol response, vehicle zero;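 active = over half of replicate activation scores above 10%, or exactly half above 10 with the replicate mean above 10; inconclusive = replicate mean below 10 yet half the replicates above 10; inactive = over half of replicates below 10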
Active calls of the source: *; u = inconclusive; x = no result given. Most compounds without a hit are left out; they make up all but 1.6% or so of the library.

SMILES | TAG inh | SR-BI uptake up | SR-BI HDL uptake | Vif imaging | Bfl-1 A1 inh
COC(=O)/C(=C(O)\C=C\c1ccccc1[N+](=O)[O-])c1nc2ccccc2[nH]1 | x | -88.8 | 88.8* | -3.0 | 0.4
Cc1cccc(Nc2nnc(-c3ccc(N4CCOCC4)c([N+](=O)[O-])c3)c3ccccc23)c1 | x | -72.5 | 72.5* | -9.0 | 0.5
Cn1c(CNC(=O)CCNC(=O)c2ccccc2)cc(=O)n(C)c1=O | x | 17.8 | -17.8 | -2.8 | -0.5
COc1ccc(NS(=O)(=O)c2ccc(C)c(C(=O)NNC(=O)c3ccccc3O)c2)cc1 | -4.4 | -96.6 | 96.6* | -10.0 | 1.0
COc1ccc(NC(=O)N2CCN(c3nc4ccccc4n3C(C)C)CC2)cc1 | 5.8 | -81.3 | 81.3* | 0.3 | -0.3
O=C(COC(=O)c1ccc([N+](=O)[O-])cc1Cl)Nc1cccnc1Cl | 2.2 | 12.2 | -12.2 | 5.0 | 0.0
COc1cc(-c2noc(C)c2C#Cc2ccccn2)cc(OC)c1OC | 69.7* | -38.5 | 38.5 | -2.1 | 1.2
C#CCOCCOCCOCCNc1nc(N2CCOCC2)nc(N2CCN(C(=O)CCCCCCCCCCNC(=O)[C@H](CO)n3cc(CCCCCN)nn3)CC2)n1 | -19.1 | -55.3 | 55.3 | -0.8 | 0.2
Cc1cc(CN2CCCCC2C(=O)Nc2ccc(Oc3cccnc3)cc2)oc1C (configuration not stated) | x | x | 78.6* | 4.3 | -0.6
NC(=O)c1ccccc1OCC(=O)NS(=O)(=O)c1ccccc1 | x | 15.6 | -15.6 | 56.1* | 0.2
COC(=O)c1ccc(CNS(=O)(=O)c2ccc3ccccc3c2)cc1 | x | 22.7 | -22.7 | 5.5 | -0.1
CCN1C(=O)/C(=C2/Sc3ccc(OC)cc3N2C)SC1=Nc1ccc(OC)cc1 | 5.7 | -57.5 | 57.5 | 12.2 | -0.5
CC1CCN(S(=O)(=O)c2ccc3c(c2)C(=NO)c2cc(S(=O)(=O)N4CCC(C)CC4)ccc2-3)CC1 | 84.1* | 7.0 | -7.0 | -19.6 | 2.1
O=C(/C=C/c1ccccc1Cl)OCC(=O)N1CCCC1 | 7.2 | 27.3 | -27.3 | -19.0 | -1.0
O=C(/C=C/c1ccco1)N1CCC(Cc2ccccc2)CC1 | 4.3 | 8.0 | -8.0 | 64.9* | -0.1
COc1cc(CCC(=O)OCn2nnc3ccccc3c2=O)cc(OC)c1OC | -19.0 | 2.6 | -2.6 | 58.5* | 0.5
CCCCC(CC)C(=O)NCCc1ccc(S(N)(=O)=O)cc1 (configuration not stated) | x | -2.8 | 2.8 | -4.3 | x
Cc1sc2ncnc(Sc3nnnn3-c3ccccc3)c2c1C | x | -7.4 | 7.4 | x | 0.6
O=C(CCn1nc(-c2ccc(Cl)cc2)ccc1=O)NCCCN1CCCCCC1 | x | -73.4 | 73.4* | 9.0 | 0.0
C#CCOCCOCCOCCNc1nc(N2CCN(C(=O)CCCCCCCCCCNC(=O)[C@H](CCCCN)n3cc(C[C@@H](C)CC)nn3)CC2)nc(N2CCN(C(=O)CCCCCCCCCCNC(=O)[C@H](CCCCN)n3cc(C[C@@H](C)CC)nn3)CC2)n1 | 88.4* | 50.6 | -50.6 | 1.3 | 0.6
CN(C)S(=O)(=O)c1cccc(NC(=O)/C=C/c2ccc(S(=O)(=O)N3CCOCC3)cc2)c1 | -14.3 | -52.2 | 52.2 | -18.5 | 0.8
CC1=[N+](C)c2c(ccc3cccnc23)C1(C)C | -4.8 | 97.3* | -97.3 | 4.2 | x
COc1ccccc1-c1cc(C(F)(F)F)nc(S(=O)(=O)CCCC(=O)Nc2cc(C)on2)n1 | 47.3 | 5.0 | -5.0 | 60.2* | -1.1
Cn1nnnc1Sc1ncnc2scc(-c3cccc(Br)c3)c12 | 67.5* | 12.9 | -12.9 | -0.9 | -0.4
CCCCN=c1scc(-c2ccc3c(c2)NC(=O)CO3)n1N=C1CCCC1 | x | -43.0 | 43.0 | -17.4 | -0.4
SMILES | TAG inh | SR-BI uptake up | SR-BI HDL uptake | Vif imaging | Bfl-1 A1 inh
CCOC(=O)C1=C(C)NC(=O)NC1 | 5.0 | 35.4 | -35.4 | 74.3* | 2.0
Cc1ccc(CSc2nnc(CNc3ccc(F)cc3)o2)cc1 | 6.0 | 19.9 | -19.9 | 2.4 | -1.0
COc1cccc(N2CCN(c3ncnc4c3[nH]c3ccc(F)cc34)CC2C)c1 (configuration not stated) | -31.1 | -71.8 | 71.8* | 0.7 | 0.7
COc1cc(/C=C/C(=O)c2ccccc2O)cc(OC)c1OC | x | -46.2 | 46.2 | -2.2 | 0.2
O=C(NNC(=O)c1ccccc1O)c1ccc(NS(=O)(=O)c2ccc(F)c(F)c2)cc1 | 13.5 | -84.8 | 84.8* | -4.5 | -0.8
Cc1ccc2nc(-c3ccc(NC(=S)NC4CC(C)(C)NC(C)(C)C4)cc3)sc2c1 | 52.6* | -1.7 | 1.7 | -0.8 | 0.3
COc1ccc(CN(C)C(=O)Cn2cc(C)c(=O)[nH]c2=O)cc1OC | 0.2 | 5.8 | -5.8 | 13.8 | x
COc1cccc(-c2nc(NCc3ccccc3)c3ccccc3n2)c1O | x | -61.1 | 61.1 | -8.9 | -0.3
O=[N+]([O-])c1ccc(O)c(/C=N/Nc2nc3ccccc3[nH]2)c1 | x | -86.9 | 86.9* | 0.6 | -2.1
C#CCOCCOCCOCCNc1nc(N2CCN(C(=O)CCCCCCCCCCNC(=O)[C@H](CCCCN)n3cc(CCO)nn3)CC2)nc(N2CCN(C(=O)CCCCCCCCCCNC(=O)[C@H](CCCN=C(N)N)n3cc(C[C@@H](C)CC)nn3)CC2)n1 | -44.7 | -58.5 | 58.5 | 72.3* | 0.2
Fc1cc(NC(=S)NCc2ccc(CNC(=S)Nc3ccc(Cl)c(F)c3)cc2)ccc1Cl | 14.2 | -73.3 | 73.3* | -2.7 | 0.2
CCOc1ccc(C(=O)Nc2ccc(N3CCCC3)cc2)cc1 | 12.1 | -77.2 | 77.2* | 11.7 | -0.6
Cc1ccc(NC(=O)COC(=O)c2cc(Cl)ccc2[N+](=O)[O-])cc1 | x | 17.7 | -17.7 | 9.6 | 0.1
CCCC(=O)NC(c1ccc(C)cc1)c1ccc2cccnc2c1O (configuration not stated) | 60.7* | -5.1 | 5.1 | -9.2 | 1.1
COc1cc(-c2cc3nc(NCCc4ccncc4)ccn3n2)cc(OC)c1OC | 23.4 | x | x | -8.5 | x
O=C(Cc1ccc(S(=O)(=O)N2CCOCC2)s1)OCc1ccc(Cl)cc1 | -5.2 | -6.7 | 6.7 | -0.7 | 0.1
Cc1cc2cc(C#N)c(SCC(=O)Nc3nonc3C)nc2cc1C | x | -7.1 | 7.1 | 78.9* | -0.6
COc1ccc2c(c1)sc(=N)n2C | -6.8 | -4.9 | 4.9 | -1.7 | -0.5
COc1ccc(N2CCN(CC(=O)Nc3ncc(C)s3)CC2)cc1 | x | 6.8 | -6.8 | 24.8 | 0.6
O=C(OCc1nnc(-c2ccccc2)o1)C1CC(=O)N(Cc2ccco2)C1 (configuration not stated) | -1.6 | -0.1 | 0.1 | 7.5 | 0.3
COc1cccc(/C=N/NC(=O)c2nc(-c3ccccc3)cc(-c3ccccc3)n2)c1 | 19.1 | -80.7 | 80.7* | -0.5 | 0.0
